Compounds with a hit are over-represented: about 3.5% of the library has one in this group of screens.
Ecoli rRNA inh – reduced GFP signal of wild-type E. coli, primary screen, bacterial rRNA inhibitor project, GFP/RFP fluorescence, OD600, single point | E. coli WT GFP vs humanized-ribosome RFP mutants, 24 h; hits give low values; DMSO median 0, no signal -100 | GFP signal change (wild-type ribosome), % (concentration not given with the values) | 350,000 compounds, 1.6% hits;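 active = significant combined selectivity score with lowered wild-type GFP, culture density cut under 30%, mutant RFP and density less affected; inactive = any of these conditions unmet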
HIV Env fusion – inhibitors of HIV-1 Env-driven cell-cell fusion, primary screen, HeLa-JRFL effector, CEM21 target cells, luciferase; inhibition, % at 12.3 µM; 360,000 compounds, 1.1% hits; AID 651610, 2012;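 active = mean replicate inhibition score of at least 50 and every replicate individually at or above 50; inconclusive = only one of the two criteria met; inactive = mean below 50 and not all replicates reaching 50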;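 also: 0% = plate neutral controls and 100% = maraviroc near 300 nM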
PglD inh – C. jejuni PglD acetyltransferase inhibitors, primary screen, biochemical, DTNB colorimetric, single point; UDP-N-acetylbacillosamine N-acetyltransferase PglD (Campylobacter jejuni); purified PglD enzyme, DTNB colorimetric CoA detection; inhibition, % at 12.5 µM; 360,000 compounds, 0.098% hits; AID 602405, 2012; in the data active = inhibition above about 16%, passing the limit was not always enough; inconclusive = no clear call, values can overlap the other calls
PGC1a acetyl inh – inhibitors of PGC1a acetylation signal, primary screen, cell-based, U2OS, AlphaScreen, inhibitor mode. AlphaScreen anti-acetyl-lysine; with virally co-expressed GCN5 acetyltransferase. inhibition, % at 15.6 µM. 350,000 compounds, 0.17% hits;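 active = every replicate shows inhibition of at least 40%; inconclusive = mean inhibition at least 40% but some replicate below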;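 also: 0% = neutral control wells and 100% = positive control wells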
DENV2 CPE rescue – inhibitors of DENV2 cytopathic effect, primary screen, cell-based, plate reader, single concentration; DENV2-infected cells, cytopathic effect rescue; CPE inhibition, % at 9.99 µM; 350,000 compounds, 1.7% hits; in the data active = CPE inhibition above about 20%, passing the limit was not always enough; inconclusive = no clear call, values can overlap the other calls; tested in BHK-21 cells;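 also: 0% = median of neutral control wells and 100% = median of positive control wells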
FN deposit inh – inhibitors of fibronectin matrix deposition, primary screen, AH1F cells, Alexa488-fibronectin fluorescence, plate reader. AH1F fibroblasts, overnight. inhibition, % at 12.6 µM. 350,000 compounds, 0.086% hits. AID 743247, 2014;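 active = mean inhibition across replicates of 30% or more, regardless of how many single replicates reach that level; inconclusive = mean under 30% yet at least half of replicates reach 30%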;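 also: positive control wells lacked labelled fibronectin entirely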
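Assay system: AH1F fibroblast monolayer, labelled fibronectin deposition. Amount: 10000 cells per well. Also added: labelled fibronectin 24 nM. Compound: single-point pinned compound. Incubation: cell attachment 1 h, compound and FN exposure overnight. Detection: fluorescence after three HBSS washes, excitation 485 nm, emission 525 nm. Read-out: inhibition of fibronectin deposition signal.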
Starred values were filed as active, the others as inactive; ? = inconclusive; nt = no result given; [ ] = remark or other dose.

SMILES | Ecoli rRNA inh | HIV Env fusion | PglD inh | PGC1a acetyl inh | DENV2 CPE rescue | FN deposit inh
C[C@H]1CN([C@@H](C)CO)C(=O)c2cc(-c3ccccc3)cnc2O[C@@H]1CN(C)C(=O)C1CCCCC1 | -7.0 | nt | nt | -1.0 | 47.0* | nt
Cc1ccccc1-c1nc(CN2CCC(C(=O)NCCCN3CCCC(C)C3)CC2)c(C)o1 (centres undefined) | 3.2 | 10.9 | -2.6 | 3.6 | 1.2 | 7.9
Cc1nc2ccc(NC(=S)NC3CCCCC3)cc2nc1C | -28.4* | -39.7 | nt | nt | nt | -2.4
Cc1ccc(CSC(Nc2ccc(F)cc2)=C(C#N)C#N)cc1 | nt | 68.1* | nt | nt | 0.4 | 3.9
C[C@@H]1CCCCO[C@@H](CN(C)C(=O)Nc2ccc3c(c2)OCO3)[C@H](C)CN([C@@H](C)CO)C(=O)c2cc(NS(=O)(=O)c3cccs3)ccc2O1 | -7.9 | 5.5[16.7 µM] | -2.6 | -5.3 | 0.5 | 3.1
COC(=O)C[C@H]1C[C@@H]2c3cc(NC(=O)Cc4ccncc4)ccc3O[C@@H]2[C@@H](CO)O1 | -1.0 | -8.9[16.7 µM] | 0.1 | 5.0 | 9.8 | -7.1
COc1cccc(C(=O)C(C#N)=C(SC)SC)c1 | 0.9 | 2.2 | 7.9 | 9.8 | 33.9* | 1.8
CO[C@@H]1CN(C)C(=O)c2ccc(NS(=O)(=O)c3cn(C)cn3)cc2OC[C@@H](C)NC[C@H]1C | 3.3 | 0.9[16.7 µM] | 1.1 | 8.1 | -2.6 | 4.2
C[C@H]1CN([C@@H](C)CO)C(=O)c2cc(-c3ccccc3F)cnc2O[C@H]1CN(C)Cc1ccccc1F | -5.9 | 3.5[16.7 µM] | -0.3 | 2.8 | -0.9 | -4.5
O=C(Cc1ccccn1)NCC[C@@H]1CC[C@H](NC(=O)Nc2ccc(C(F)(F)F)cc2)[C@H](CO)O1 | -2.2 | -4.7[16.7 µM] | -2.6 | 77.9* | -4.3 | -1.0
COCC(=O)N1C[C@@H](C)[C@H](OC)CN(C)C(=O)c2cc(NC(=O)C3CCC3)ccc2OC[C@@H]1C | 3.5 | 10.4[16.7 µM] | -1.6 | 4.3 | 23.2* | -4.6
COc1ccc(OCCCC(=O)OCC(=O)Nc2c(C)nn(-c3ccccc3)c2C)cc1 | 0.7 | nt | -1.2 | 85.2* | 1.0 | 0.8
C[C@@H]1CN([C@H](C)CO)C(=O)c2cc(NC(=O)C3CC3)ccc2O[C@@H]1CN(C)Cc1ccncc1 | 4.4 | -18.9[16.7 µM] | -1.4 | 6.2 | -0.1 | nt
C[C@@H]1CCCCO[C@H](CN(C)Cc2ccc(C(F)(F)F)cc2)[C@H](C)CN([C@@H](C)CO)C(=O)c2cc(NC(=O)Nc3ccc4c(c3)OCO4)ccc2O1 | -0.9 | 25.9[16.7 µM] | 1.1 | -0.2 | -1.4 | nt
CN(C)S(=O)(=O)c1ccc(Nc2nc(C3CC3)nc3c2nnn3Cc2ccccc2Cl)cc1 | nt | 48.5* | nt | nt | nt | 9.7
COc1cc(/C=N/NC2=NCCCCC2)ccc1O | 6.1 | 8.7 | -5.6 | -1.9 | 2.1 | -2.6
C[C@@H]1CN([C@@H](C)CO)C(=O)Cc2cc(NC(=O)Cn3cnnn3)ccc2O[C@@H]1CN(C)Cc1ccc(Oc2ccccc2)cc1 | 0.7 | -7.3[16.7 µM] | 0.5 | -3.6 | 1.8 | -2.1
Cc1nc(N/N=C/c2ccccn2)sc1C | -50.7 | 106.9* | nt | nt | 0.9 | 2.0
CC=Cc1ccc2n(c1=O)C[C@@H]1[C@@H](CO)[C@H](C(=O)NC3CCC3)N(C(=O)C3CC3)[C@H]21 (mixture of isomers) | 3.1 | nt | nt | 1.5 | -3.8 | nt
NC(=O)C(=O)N/N=C/c1c[nH]c2ccc(Br)cc12 | -1.1 | 2.6 | nt | nt | -12.0 | 1.4
